Measurements from ChEMBL document CHEMBL4043294, “Chemogenomic Profiling of Human and Microbial FK506-Binding Proteins” (J Med Chem, 2018).
Activity calls are given as the source filed them. The rule behind the calls is not given here.

Legend:
[1] = (§1) Displacement of 5-(3-(4-(((5S,6S)-10-(3,5-dichlorophenylsulfonyl)-2-oxo-5-vinyl-3,10-diazabicyclo[4.3.1]decan-3-yl)methyl)-1H-1,2,3-triazol-1-yl)propylcarbamoyl)-2-(6-(dimethylamino)-3-(dimethyliminio)-3,10-dihydroanthracen-9-yl)benzoate from Candida albicans FKBP12 after 30 mins by fluorescence polarization assay
In short: (§2)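 Competitive fluorescence polarization against a TAMRA-labelled tracer in 20 mM NaCl, 20 mM HEPES pH 8.0, 0.002% Tween20. Ligand serially diluted 1:1 in DMSO, then diluted 50-fold into tracer-containing buffer and added to protein. Equilibrated 30 min at room temperature before polarization read. Competition curves fitted.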

[2] = biological target: Peptidyl-prolyl cis-trans isomerase FKBP1A (Homo sapiens, UniProt P62942); assay: as §1, with “human” for “Candida albicans”; in short: as §2
[3] = biological target: T1, Peptidyl-prolyl cis-trans isomerase FKBP2 (Homo sapiens, UniProt P26885); assay: as §1, with “human FKBP13” for “Candida albicans FKBP12”; in short: as §2
T1 sequence (P26885 whole entry): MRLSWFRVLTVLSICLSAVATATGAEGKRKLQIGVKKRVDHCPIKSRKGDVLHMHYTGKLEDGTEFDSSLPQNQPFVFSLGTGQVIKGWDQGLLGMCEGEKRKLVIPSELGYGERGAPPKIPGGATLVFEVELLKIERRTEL

[4] = biological target: Peptidyl-prolyl cis-trans isomerase FKBP1B (Homo sapiens, UniProt P68106); assay: as §1, with “human FKBP12.6” for “Candida albicans FKBP12”
In short: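 Competitive fluorescence polarization with the fluorescent tracer in 20 mM NaCl, 20 mM HEPES pH 8.0, 0.002% Tween20. Ligand is serially diluted 1:1 in DMSO, then 1:50 into tracer-containing buffer. This mix is added to protein at 1.11× final concentration (protein:mix 45:5). After 30 min at room temperature to reach equilibrium, polarization is read and competition curves are fitted.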

[5] = biological target: T2, Peptidyl-prolyl cis-trans isomerase FKBP3 (Homo sapiens, UniProt Q00688); assay: as §1, with “human FKBP25” for “Candida albicans FKBP12”; in short: as §2
T2 sequence (Q00688 whole entry): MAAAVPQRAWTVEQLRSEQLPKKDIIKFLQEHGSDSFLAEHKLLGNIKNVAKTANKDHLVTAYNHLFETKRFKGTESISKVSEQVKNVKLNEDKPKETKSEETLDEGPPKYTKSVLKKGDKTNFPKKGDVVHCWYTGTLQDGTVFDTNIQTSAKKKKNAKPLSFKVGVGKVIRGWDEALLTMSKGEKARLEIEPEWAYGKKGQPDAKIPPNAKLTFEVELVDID

[6] = biological target: T3, Peptidyl-prolyl cis-trans isomerase FKBP4 (Homo sapiens, UniProt Q02790); assay: as §1, with “human FKBP52” for “Candida albicans FKBP12”; in short: as §2
T3 sequence (Q02790 whole entry): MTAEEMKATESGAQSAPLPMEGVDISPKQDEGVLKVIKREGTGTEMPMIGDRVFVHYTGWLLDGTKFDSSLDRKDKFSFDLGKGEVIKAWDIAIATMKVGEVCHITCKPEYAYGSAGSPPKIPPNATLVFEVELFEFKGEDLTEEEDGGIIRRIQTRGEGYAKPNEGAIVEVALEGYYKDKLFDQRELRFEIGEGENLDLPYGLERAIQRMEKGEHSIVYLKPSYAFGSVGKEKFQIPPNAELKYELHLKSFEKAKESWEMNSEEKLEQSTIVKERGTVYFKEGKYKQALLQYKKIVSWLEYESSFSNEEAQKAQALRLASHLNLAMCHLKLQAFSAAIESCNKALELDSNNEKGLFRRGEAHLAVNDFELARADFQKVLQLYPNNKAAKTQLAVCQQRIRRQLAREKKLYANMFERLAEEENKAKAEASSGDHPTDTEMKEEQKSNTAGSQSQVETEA

[7] = biological target: T4, Peptidyl-prolyl cis-trans isomerase FKBP5 (Homo sapiens, UniProt Q13451); assay: as §1, with “human FKBP51” for “Candida albicans FKBP12”; in short: as §2
T4 sequence (Q13451 whole entry): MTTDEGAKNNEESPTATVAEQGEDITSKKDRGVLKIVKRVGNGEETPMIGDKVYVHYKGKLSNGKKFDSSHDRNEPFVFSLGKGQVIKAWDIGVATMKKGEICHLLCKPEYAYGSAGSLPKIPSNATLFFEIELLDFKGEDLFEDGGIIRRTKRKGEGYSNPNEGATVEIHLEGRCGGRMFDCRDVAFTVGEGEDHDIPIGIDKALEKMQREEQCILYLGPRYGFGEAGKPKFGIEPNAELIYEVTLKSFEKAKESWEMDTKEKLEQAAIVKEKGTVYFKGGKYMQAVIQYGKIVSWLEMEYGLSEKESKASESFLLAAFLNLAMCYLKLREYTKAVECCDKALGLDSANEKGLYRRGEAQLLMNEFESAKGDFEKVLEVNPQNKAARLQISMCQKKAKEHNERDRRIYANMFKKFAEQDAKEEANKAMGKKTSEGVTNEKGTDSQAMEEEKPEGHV

Plasmodium falciparum [8] = assay: Antiparasitic activity against Plasmodium falciparum 3D7 infected in human RBC assessed as decrease in parasitemia after 60 hrs by Hoechst 33342 staining-based flow cytometric method; assay type: functional; settings: for IC50: 3D7, 60 h
In short: (§3)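 Sorbitol-synchronized early-stage parasites, adjusted to 1% parasitemia at 2% hematocrit. Serial dilutions of compound in DMSO (≤0.05% per well) applied in triplicate for 60 h. Cells stained with 16.2 μM Hoechst 33342 in PBS for 20 min at room temperature. Parasitemia read by flow cytometry; IC50 estimated from dose–response curves.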

Legionella pneumophila = assay: Antibacterial activity against Legionella pneumophila Corby infected in differentiated human THP1 cells assessed as bacterial growth inhibition after 24 hrs; assay type: functional
In short: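 THP-1 monocytes at 5 × 10^5 cells/mL were differentiated with 100 nM PMA for 2 days. L. pneumophila Corby grown 3 days on BCYE agar was added at MOI 1. After 2 h, extracellular bacteria were washed off with PBS and compound was added in medium (control 1% DMSO). At 2 and 24 h, cells were lysed with 0.1% Triton X-100 and dilutions plated on BCYE. Colonies counted after 3–4 days at 37 °C. Three independent experiments in duplicate.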

Chlamydia pneumoniae [9] = assay: Antibacterial activity against Chlamydia pneumoniae CWL029 infected in human Hep2 or HeLa cells assessed as decrease in generation of infectious elementary bodies at 10 uM after 48 hrs by immunofluorescent staining-based assay; assay type: functional, cell-based
In short: (§4)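 HEp-2 or HeLa cells, 3.5 × 10^4 per well in RPMI1640 with 5% FBS, nonessential amino acids and 2 mM glutamine, grown overnight at 37 °C in 5% CO2. Inhibitor added at infection (C. pneumoniae CWL029 0.2 IFU/cell; C. trachomatis serovar D 0.5 IFU/cell). Plates centrifuged at 700g for 1 h at 35 °C, then incubated 48 h. Inclusions stained with anti-chlamydial-LPS immunofluorescence and host cells counterstained with Evans Blue. Recoverable bacteria normalized to untreated controls.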

[10] = biological target: Outer membrane protein MIP (Legionella pneumophila, UniProt Q70YI1); assay: as §1, with “Legionella pneumophila Mip” for “Candida albicans FKBP12”; in short: as §2
Chlamydia trachomatis = assay: Antibacterial activity against Chlamydia trachomatis Serovar D infected in human Hep2 or HeLa cells assessed as decrease in generation of infectious elementary bodies at 10 uM after 48 hrs by immunofluorescent staining-based assay; assay type: functional, cell-based; in short: as §4
[11] = biological target: T5, Peptidyl-prolyl cis-trans isomerase Mip (Chlamydia pneumoniae, UniProt Q9Z7P3); assay: as §1, with “Chlamydia pneumoniae Mip” for “Candida albicans FKBP12”; in short: as §2
T5 sequence (Q9Z7P3 whole entry): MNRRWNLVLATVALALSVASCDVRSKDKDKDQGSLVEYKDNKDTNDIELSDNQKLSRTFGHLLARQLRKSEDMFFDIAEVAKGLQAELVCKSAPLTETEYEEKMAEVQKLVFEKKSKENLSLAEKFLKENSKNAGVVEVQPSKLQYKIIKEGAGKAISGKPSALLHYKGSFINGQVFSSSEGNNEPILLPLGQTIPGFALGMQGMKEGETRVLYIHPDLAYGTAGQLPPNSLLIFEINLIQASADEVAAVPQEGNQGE

Chlamydia pneumoniae [12] = assay: Antibacterial activity against Chlamydia pneumoniae CWL029 infected in human Hep2 or HeLa cells assessed as decrease in inclusion size at 10 uM after 48 hrs by immunofluorescent staining-based assay; assay type: functional, cell-based; in short: as §4
[13] = as §1, with “Chlamydia trachomatis Mip” for “Candida albicans FKBP12”; in short: as §2
[14] = as §1, with “FKBP35” for “FKBP12”; design: species or system Plasmodium falciparum; in short: as §2
Plasmodium falciparum [15] = assay: Antiparasitic activity against multidrug-resistant Plasmodium falciparum Dd2 infected in human RBC assessed as decrease in parasitemia after 60 hrs by Hoechst 33342 staining-based flow cytometric method; assay type: functional; settings: Dd2, 60 h; in short: as §3

Peptidyl-prolyl cis-trans isomerase FKBP1A, sequence (P62942 whole entry): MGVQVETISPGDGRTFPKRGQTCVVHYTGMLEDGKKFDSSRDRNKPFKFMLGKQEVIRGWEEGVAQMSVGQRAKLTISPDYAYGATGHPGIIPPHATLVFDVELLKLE
Outer membrane protein MIP, sequence (Q70YI1 21-233 limits assumed): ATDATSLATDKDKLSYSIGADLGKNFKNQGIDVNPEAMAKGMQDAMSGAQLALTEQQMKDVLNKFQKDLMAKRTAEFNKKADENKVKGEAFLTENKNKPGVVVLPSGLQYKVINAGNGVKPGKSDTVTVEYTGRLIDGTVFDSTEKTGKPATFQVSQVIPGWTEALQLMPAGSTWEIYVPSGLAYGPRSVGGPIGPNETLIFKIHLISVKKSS
Peptidyl-prolyl cis-trans isomerase FKBP1B, sequence (P68106 whole entry): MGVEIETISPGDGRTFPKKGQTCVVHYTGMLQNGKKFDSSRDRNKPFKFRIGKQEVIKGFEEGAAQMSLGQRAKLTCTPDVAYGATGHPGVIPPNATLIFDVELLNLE

C=C[C@H]1CN(Cc2ccccn2)C(=O)[C@@H]2CCC[C@H]1N2S(=O)(=O)c1ccc(-c2ncccn2)cc1
Ki [1]: 0.052 µM

C=C[C@H]1CN(CC(=O)O)C(=O)[C@@H]2CCC[C@H]1N2S(=O)(=O)c1cc(Cl)cc(Cl)c1
Ki [2]: 0.007 to 0.025 µM

COC[C@H]1CN(Cc2ccccn2)C(=O)[C@@H]2CCC[C@H]1N2S(=O)(=O)c1cc(Cl)cc(Cl)c1
Ki [3]: 0.0605 µM | Ki [4]: 0.00123 µM | Ki [5]: 1.13 µM | Ki [2]: 0.00045 µM | Ki [6]: 0.0189 µM | Ki [7]: 0.0245 µM

CC[C@H]1CN(CCOC)C(=O)[C@@H]2CCC[C@H]1N2S(=O)(=O)c1cc(Cl)cc(Cl)c1
IC50 (Plasmodium falciparum [8]): 8.3 µM | growth inhibition (GI) (Legionella pneumophila): Dose-dependent effect

C=C[C@@H]1CN(CCN(C)C)C(=O)[C@@H]2CCC[C@H]1N2S(=O)(=O)c1cc(Cl)cc(Cl)c1
Ki [2]: 0.007 to 0.025 µM

C=C[C@H]1CN(Cc2ncccc2F)C(=O)[C@@H]2CCC[C@H]1N2S(=O)(=O)c1cc(Cl)cc(Cl)c1
Ki [2]: 0.0118 µM

C=C[C@H]1CN(CCCOC)C(=O)[C@@H]2CCC[C@H]1N2S(=O)(=O)c1cc(Cl)cc(Cl)c1
Ki [2]: 0.143 µM

C=C[C@H]1CN(CCCCOC)C(=O)[C@@H]2CCC[C@H]1N2S(=O)(=O)c1cc(Cl)cc(Cl)c1
Ki [2]: 0.249 µM

C=C[C@H]1CN(CC(=O)OCC)C(=O)[C@@H]2CCC[C@H]1N2S(=O)(=O)c1cc(Cl)cc(Cl)c1
Ki [2]: 0.007 to 0.025 µM

C#CCN1C[C@H](C=C)[C@H]2CCC[C@@H](C1=O)N2S(=O)(=O)c1cc(Cl)cc(Cl)c1
Ki [2]: 0.049 to 0.08 µM

C=C[C@H]1CN(Cc2ccco2)C(=O)[C@@H]2CCC[C@H]1N2S(=O)(=O)c1cc(Cl)cc(Cl)c1
Ki [1]: 1.49 µM | Activity (Chlamydia pneumoniae [9]): Active | Ki [10]: 6.59 µM | Activity (Chlamydia trachomatis): Active | Ki [11]: 0.315 µM | Activity (Chlamydia pneumoniae [12]): Active | Ki [13]: 1.82 µM | Ki [14]: 5.22 µM

C=C[C@H]1CN(CCOC)C(=O)[C@@H]2CCC[C@H]1N2S(=O)(=O)c1cc(Cl)cc(Cl)c1
Ki [2]: 0.0188 µM

C=C[C@H]1CN(CC#N)C(=O)[C@@H]2CCC[C@H]1N2S(=O)(=O)c1cc(Cl)cc(Cl)c1
Ki [2]: 0.049 to 0.08 µM

C=C[C@H]1CNC(=O)[C@@H]2CCC[C@H]1N2S(=O)(=O)c1cc(Cl)cc(Cl)c1
Ki [2]: 0.049 to 0.08 µM

C=C[C@H]1CN(CCOCC)C(=O)[C@@H]2CCC[C@H]1N2S(=O)(=O)c1cc(Cl)cc(Cl)c1
Ki [2]: 0.0211 µM

C=C[C@@H]1CN(CCF)C(=O)[C@@H]2CCC[C@H]1N2S(=O)(=O)c1cc(Cl)cc(Cl)c1
Ki [2]: 0.049 to 0.08 µM

CC[C@H]1CN(Cc2ccccn2)C(=O)[C@@H]2CCC[C@H]1N2S(=O)(=O)c1cc(Cl)cc(Cl)c1
Ki [1]: 0.0401 µM | Ki [10]: 0.598 µM | Activity (Plasmodium falciparum [8]): Dose-dependent effect | IC50 (Plasmodium falciparum [8]): 2.3 µM | growth inhibition (GI) (Legionella pneumophila): Dose-dependent effect | Ki [11]: 0.399 µM | IC50 (Plasmodium falciparum [15]): 3.1 µM | Ki [13]: 1.81 µM | Ki [14]: 0.0981 µM

C=C[C@H]1CN(CCNC)C(=O)[C@@H]2CCC[C@H]1N2S(=O)(=O)c1cc(Cl)cc(Cl)c1
Ki [2]: 0.007 to 0.025 µM

C=C[C@H]1CN(CC(N)=O)C(=O)[C@@H]2CCC[C@H]1N2S(=O)(=O)c1cc(Cl)cc(Cl)c1
Ki [2]: 0.007 to 0.025 µM

C=C[C@H]1CN(C)C(=O)[C@@H]2CCC[C@H]1N2S(=O)(=O)c1cc(Cl)cc(Cl)c1
Ki [2]: 0.049 to 0.08 µM
